In the library only some 2.1% were active in any assay of this set; here they are far more common.
Runt-CBFb FRET – blocks binding of human RUNX1 Runt domain to CBFb | Q01196+Q13951 | Cerulean-Runt/Venus-CBFb FRET ratio 530/480, 1 h | inhibition, % at 20 µM | hit rate 0.46% among 220,000 | AID 1496;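 active = inhibition over about 50% at 20 µM in the single-dose screen, limit read from the data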
Target sequence (Q01196 whole entry, looked up, the tested form may be a part): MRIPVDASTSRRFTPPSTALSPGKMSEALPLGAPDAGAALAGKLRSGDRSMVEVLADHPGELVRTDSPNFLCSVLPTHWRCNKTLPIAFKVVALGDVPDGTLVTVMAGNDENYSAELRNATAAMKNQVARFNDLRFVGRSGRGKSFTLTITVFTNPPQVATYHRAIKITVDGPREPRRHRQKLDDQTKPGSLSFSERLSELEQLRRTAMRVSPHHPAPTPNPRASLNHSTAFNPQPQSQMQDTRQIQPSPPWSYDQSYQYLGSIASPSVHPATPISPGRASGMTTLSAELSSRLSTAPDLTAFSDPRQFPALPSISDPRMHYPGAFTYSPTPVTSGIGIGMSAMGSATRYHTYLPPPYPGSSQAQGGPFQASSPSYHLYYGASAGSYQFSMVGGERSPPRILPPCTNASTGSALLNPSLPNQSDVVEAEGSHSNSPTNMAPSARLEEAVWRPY
Target sequence (Q13951 whole entry, looked up, the tested form may be a part): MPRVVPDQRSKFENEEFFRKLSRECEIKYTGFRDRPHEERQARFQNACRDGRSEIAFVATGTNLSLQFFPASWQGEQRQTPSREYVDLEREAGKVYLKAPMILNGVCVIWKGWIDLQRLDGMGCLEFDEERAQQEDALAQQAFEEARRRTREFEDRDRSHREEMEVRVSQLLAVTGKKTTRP
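Assay system: Cerulean-Runt domain fusion protein, energy donor; Signal: fluorescence energy transfer, 422 nm excitation, 530/480 nm emission; Timing: 1 h compound exposure, room temperature; Control set: unlabeled CBFb; Medium: Tris buffer pH 7.5 with salts and BSA; Compound: single test concentration of 20 µM, 1% DMSO final; Probe or stimulus: Venus-CBFb 100 nM.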
RanGTP-Impb inh – disruptors of Ran-importin-beta complex formation – biochemical, FRET, CFP-Ran, YFP-importin-beta, homogeneous, primary screen. cell-free CFP-Ran/YFP-importin-beta FRET ratio. inhibition, % (concentration not given with the values). hit rate 1.1% among 300,000;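 active = more than half of the replicate wells show a fall in the fluorescence ratio signal beyond about 16%, limit read from the data, passing the limit was not always enough; inconclusive = exactly half of the replicate wells pass the set limit; inactive = fewer than half of replicates pass the limit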
Hck Nef HTS – inhibitors of human Hck kinase activated by Nef; P08631; Recombinant Hck-YEEI plus Nef, Z-Lyte FRET kinase assay; inhibition, % at 20 µM; hit rate 0.68% among 220,000; AID 463187;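 active = Hck-Nef kinase inhibition above about 50%, limit read from the data; inactive = inhibition below that limit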
DSG3 Ab inh – human desmoglein-3 autoantibody binding inhibition. DSG3-coupled beads, scFv-anti-DSG3-GFP binding, flow cytometry; active compounds read low. AID 588358. P32926. hit rate 0.48% among 310,000. binding (percent of control), % at 10 µM;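 active = binding more than 3 SD below its plate's average and above zero; inconclusive = below that plate limit but binding exactly zero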;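 also: hits lower antibody fragment binding to DSG3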
pCIP destab – p/CIP protein destabilization | hit rate 0.01% among 290,000 | decrease of EGFP signal, % at 10 µM | Q05BA5 | AID 1984 | F442A p/CIP-EGFP cells, EGFP fluorescence, 16 h;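 active = EGFP signal decrease of at least 30% at 10 µM or well 3 SD below plate mean, unless failing retest; inactive = the rest, including hits failing retest or dose response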
Runt-SMMHC FRET – inhibitors of human RUNX1 Runt domain binding to CBFb-SMMHC; inhibition, % at 20 µM; hit rate 0.74% among 220,000; Q01196+Q13951; AID 1434; Cerulean-Runt/Venus-CBFb-SMMHC FRET ratio 530/480, 1 h;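 active = mean inhibition across duplicate retests at 20 µM reaching about 50%, limit read from the data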;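 also: inhibitors lower the FRET ratio by blocking Runt binding to CBFb-SMMHC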
Hck-Nef confirm – confirmation of Hck-Nef kinase inhibitors. shares compounds with Hck Nef HTS. Recombinant Hck-YEEI:Nef, Z-Lyte FRET kinase assay. calls only at 10 µM. hit rate 28% among 1,300;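 active = average inhibition of at least 50%, with Z-scores no higher than 3 in both the phospho-tyrosine peptide and fluorescence counterscreens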
Large screens that a line does not name were inactive (follow-up assays come after a bar, where shown).

COc1ccc(C=C2C(=O)c3ccccc3C2=O)cc1O	Hck Nef HTS 105 | Hck-Nef confirm inactive
Cc1ccc(NC(=S)C2=C(O)c3ccccc3N(C)S2(=O)=O)cc1	none
O=C(CC1S/C(=N/N=C/c2ccco2)NC1=O)Nc1cccc(Cl)c1Cl (configuration not stated)	RanGTP-Impb inh inconclusive
Cc1cc(C(=O)CN2C(=O)NC3(CCCCC3C)C2=O)c(C)n1Cc1cccs1 (configuration not stated)	none
O=c1[nH][nH]c2c(N=Cc3ccccc3O)ccc(F)c12	Hck Nef HTS 60 (no result: RanGTP-Impb inh) | Hck-Nef confirm inactive
Cc1ccc(Cn2c(=N)c(C(=O)NCC3CCCO3)cc3c(=O)n4cccc(C)c4nc32)cc1 (configuration not stated)	none (no result: Runt-CBFb FRET, Hck Nef HTS, Runt-SMMHC FRET)
N#Cc1ccc(S(=O)(=O)N2CCN(C(=O)[C@@H]3CCCN3C(=O)c3cccs3)CC2)cc1	none (no result: Runt-CBFb FRET, RanGTP-Impb inh, Hck Nef HTS, pCIP destab, Runt-SMMHC FRET)
CCOC(=O)/C=C/C(=O)OCC(=O)NCc1ccccc1	none (no result: RanGTP-Impb inh)
C/C=C\C=C\C(=O)N1CC2(CC(c3cccc(NC(=O)CC(c4ccccc4)c4ccccc4)c3)=NO2)C[C@H]1C(N)=O (some centres not stated)	Hck Nef HTS 78 | Hck-Nef confirm inactive
Clc1cccc(CSc2nnc(-c3c[nH]c4ccccc34)o2)c1	none
Cc1ccccc1OCC(=O)NCC(=O)OCc1ccc(Br)cc1	none (no result: Runt-CBFb FRET, Hck Nef HTS, Runt-SMMHC FRET)
S=C(NCc1ccco1)Nc1ccccc1Cl	Hck Nef HTS 94 (no result: DSG3 Ab inh) | Hck-Nef confirm inactive
CCCCN1C2=C(C(=O)CC(C)(C)C2)C(c2ccccc2)C2=C1c1ccccc1C2=O (configuration not stated)	none
O=C(COC(=O)C1C2CC3OC(=O)C1C3C2)Nc1cccc(Cl)c1 (configuration not stated)	none (no result: Runt-CBFb FRET, Hck Nef HTS, Runt-SMMHC FRET)
CCN(CC)c1ccc(/C=C2\C(=O)c3ccc(C(=O)O)cc3C2=O)cc1	Hck Nef HTS 64 (no result: RanGTP-Impb inh) | Hck-Nef confirm inactive
C/C=C/C=C\C(=O)Nc1cccc(C2=NOC3(C2)C[C@@H](C(N)=O)N(C(=O)c2cc([N+](=O)[O-])cc([N+](=O)[O-])c2)C3)c1 (some centres not stated)	Hck Nef HTS 50 | Hck-Nef confirm inactive
COC(=O)C1=CN(CCOC23CC4CC(CC(C4)C2)C3)C=C(C(=O)OC)C1c1ccsc1	Hck Nef HTS 70 (no result: DSG3 Ab inh) | Hck-Nef confirm inactive
Cc1ccc(S(=O)(=O)N(C)C)cc1NC(=S)NCc1ccco1	Hck Nef HTS 113 (no result: Runt-CBFb FRET) | Hck-Nef confirm active
Cn1nc(C(=O)Nc2cccc(S(=O)(=O)N3CCCC3)c2)c2ccccc2c1=O	none (no result: Runt-CBFb FRET, RanGTP-Impb inh, Hck Nef HTS, pCIP destab, Runt-SMMHC FRET)
COc1ccc2[nH]c(O)c(N=NC(=O)Cc3cccs3)c2c1	Hck Nef HTS 51 | Hck-Nef confirm inactive
O=C(Cc1cccs1)N=Nc1c(O)[nH]c2ccc(Br)cc12	none
O=C(N/N=C/c1ccc([N+](=O)[O-])o1)c1cc(-c2ccc(-c3ccccc3)cc2)nc2ccccc12	Hck Nef HTS 198 | Hck-Nef confirm inactive
O=C(c1ccc(F)cc1)C1CCN(C(=S)Nc2ccc(F)cc2)CC1	none (no result: Runt-CBFb FRET, Hck Nef HTS, Runt-SMMHC FRET)
Cc1cc(NC(=O)CCCN2C(=O)c3cccnc3C2=O)no1	none
Cn1nc(Oc2ncc(C(F)(F)F)cc2Cl)cc1C(F)(F)F	RanGTP-Impb inh inconclusive, Hck Nef HTS 54 | Hck-Nef confirm inactive
COc1cc(C=C2C(=O)c3ccccc3C2=O)ccc1O	Hck Nef HTS 74 | Hck-Nef confirm inactive
